According to ChEMBL document CHEMBL4402517, “Rational modification of Mannich base-type derivatives as novel antichagasic compounds: Synthesis, in vitro and in vivo evaluation” (Bioorg Med Chem, 2019):
The source made the active and inactive calls. The calls are words filed in the database; no cut-off is given here.

Experiments:
[1] = Mutagenecity against Salmonella typhimurium TA98 assessed as number of colonies at 7.4 ug/plate in presence of Sprague-Dawley rat S9 measured after 48 hrs by Ames test (reference value: 4 +/- 2); type: toxicity, subcellular; conditions: salmonella enterica subsp. enterica serovar typhimurium, s9, 48 h
[2] = Mutagenecity against Salmonella typhimurium TA97a assessed as number of colonies at 7.4 ug/plate in absence of Sprague-Dawley rat S9 with metabolic activation measured after 48 hrs by Ames test ( Rvb = 37 +/- 6.5); type: toxicity; conditions: salmonella enterica subsp. enterica serovar typhimurium, s9, 48 h
[3] = Mutagenecity against Salmonella typhimurium TA1535 assessed as number of colonies at 66.7 ug/plate in presence of Sprague-Dawley rat S9 measured after 48 hrs by Ames test (reference value: 5 +/- 3.6); type: toxicity, subcellular; conditions: salmonella enterica subsp. enterica serovar typhimurium, s9, 48 h
[4] = Mutagenecity against Salmonella typhimurium TA 102 assessed as number of colonies at 22.2 ug/plate in presence of Sprague-Dawley rat S9 with metabolic activation measured after 48 hrs by Ames test (reference value: 72 +/- 1); type: toxicity, subcellular; conditions: salmonella enterica subsp. enterica serovar typhimurium, s9, 48 h
[5] = Mutagenecity against Salmonella typhimurium TA 102 assessed as number of colonies at 7.4 ug/plate in presence of Sprague-Dawley rat S9 with metabolic activation measured after 48 hrs by Ames test (reference value: 72 +/- 1); type: toxicity, subcellular; conditions: salmonella enterica subsp. enterica serovar typhimurium, s9, 48 h
[6] = Mutagenecity against Salmonella typhimurium TA1535 assessed as number of colonies at 200 ug/plate in presence of Sprague-Dawley rat S9 measured after 48 hrs by Ames test (reference value: 5 +/- 3.6); type: toxicity, subcellular; conditions: salmonella enterica subsp. enterica serovar typhimurium, s9, 48 h
[7] = Mutagenecity against Salmonella typhimurium TA 100 assessed as number of colonies at 22.2 ug/plate in presence of Sprague-Dawley rat S9 with metabolic activation e measured after 48 hrs by Ames test (reference value: 47.3 +/- 5.7); type: toxicity, subcellular; conditions: salmonella enterica subsp. enterica serovar typhimurium, s9, 48 h
[8] = Mutagenecity against Salmonella typhimurium TA1535 assessed as number of colonies at 7.4 […] in presence of Sprague-Dawley rat S9 measured after 48 hrs by Ames test (reference value: 5 +/- 3.6); type: toxicity, subcellular; conditions: salmonella enterica subsp. enterica serovar typhimurium, s9, 48 h
[9] = (§1) Toxicity in BALB/c mouse infected with Trypanosoma cruzi MHOM/Pe/2011/Arequipa;DTU 5 bloodstream trypomastigote assessed as change in serum uric acid level in chronic phase at 20 mg/kg/day, po administered for 5 consecutive days starting from day 70 post infection measured on day 100 post infection relative to control; type: organism-based; conditions: in vivo
[10] = Mutagenecity against Salmonella typhimurium TA 102 assessed as number of colonies at 22.2 ug/plate in absence of Sprague-Dawley rat S9 with metabolic activation measured after 48 hrs by Ames test (reference value: 78.7 +/- 7.8); type: toxicity; conditions: salmonella enterica subsp. enterica serovar typhimurium, s9, 48 h
[11] = Mutagenecity against Salmonella typhimurium TA97a assessed as number of colonies at 7.4 ug/plate in presence of Sprague-Dawley rat S9 with metabolic activation measured after 48 hrs by Ames test (reference value: 55 +/- 7.1); type: toxicity, subcellular; conditions: salmonella enterica subsp. enterica serovar typhimurium, s9, 48 h
[12] = as §1, with “alkaline phosphatase” for “uric acid”; type: organism-based; conditions: in vivo
[13] = as §1, with “decrease” for “change”, “aspartate aminotransferase” for “uric acid”; type: organism-based; set-up: scale not given: the % may be the effect or the level left; conditions: in vivo
[14] = Mutagenecity against Salmonella typhimurium TA 102 assessed as number of colonies at 200 ug/plate in presence of Sprague-Dawley rat S9 with metabolic activation measured after 48 hrs by Ames test (reference value: 72 +/- 1); type: toxicity, subcellular; conditions: salmonella enterica subsp. enterica serovar typhimurium, s9, 48 h
Trypanosoma cruzi [15] = assay: Antitrypanosomal activity against Trypanosoma cruzi MHOM/Pe/2011/Arequipa;DTU 5 bloodstream trypomastigotes infected in BALB/c mouse assessed as decrease in splenomegaly in acute phase at 20 mg/kg/day, po administered for 5 consecutive days starting from day 8 post infection relative to untreated control; type: functional; set-up: scale not given: the % may be the effect or the level left
Outline: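 Female BALB/c mice (three per group) were infected i.p. with 5 × 10^5 Arequipa trypomastigotes and dosed orally at 20 mg/kg/day for 5 days in 5% DMSO/0.5% HPMC. Controls were uninfected and vehicle-only groups. At the end of the experiment spleens were weighed and expressed as % of body weight.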

[16] = Mutagenecity against Salmonella typhimurium TA98 assessed as number of colonies at 7.4 ug/plate in absence of Sprague-Dawley rat S9 measured after 48 hrs by Ames test (reference value: 3 +/- 2.6); type: toxicity; conditions: salmonella enterica subsp. enterica serovar typhimurium, s9, 48 h
[17] = Mutagenecity against Salmonella typhimurium TA 100 assessed as number of colonies at 7.4 ug/plate in presence of Sprague-Dawley rat S9 with metabolic activation measured after 48 hrs by Ames test (reference value: 47.3 +/- 5.7); type: toxicity, subcellular; conditions: salmonella enterica subsp. enterica serovar typhimurium, s9, 48 h
[18] = (§2) Toxicity in BALB/c mouse infected with Trypanosoma cruzi MHOM/Pe/2011/Arequipa;DTU 5 bloodstream trypomastigote assessed as change in serum uric acid level in acute phase at 20 mg/kg/day, po administered for 5 consecutive days starting from day 8 post infection and measured on day 100 post infection by biochemical analysis relative to control; type: organism-based; conditions: in vivo
[19] = Mutagenecity against Salmonella typhimurium TA 100 assessed as number of colonies at 22.2 ug/plate in absence of Sprague-Dawley rat S9 with metabolic activation ug/plate measured after 48 hrs by Ames test (reference value: 35.7 +/- 0.6); type: toxicity; conditions: salmonella enterica subsp. enterica serovar typhimurium, s9, 48 h
[20] = as §2, with “increase” for “change”, “lactate dehydrogenase” for “uric acid”; type: organism-based; conditions: in vivo
[21] = as §2, with “creatine kinase muscle to brain ratio” for “uric acid”; type: organism-based; conditions: in vivo
Trypanosoma cruzi [22] = assay: Antitrypanosomal activity against Trypanosoma cruzi MHOM/Pe/2011/Arequipa;DTU 5 epimastigote assessed as effect on parasite glycolytic pathway by measuring change in succinate excretion after 72 hrs by H NMR method; type: functional, organism-based
Outline: (§3)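 Cells were spun at 800 × g for 10 min and culture supernatants analysed by 1H NMR. Catabolite peaks were expressed as % variation versus untreated parasites.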

[23] = as §2, with “alkaline phosphatase” for “uric acid”, “days” for “days starting from day 8 post infection”; type: organism-based; conditions: in vivo
[24] = as §2, with “as increase” for “as change”, “serum aspartate aminotransferase” for “serum uric acid”, “measured at” for “measured on”, “day 14” for “day 100”; type: organism-based; conditions: in vivo
[25] = Genotoxicity in Salmonella typhimurium TA1535 harboring pSK1002 assessed as survival at 0.5 mg/ml in absence of Sprague-Dawley rat liver S9 fraction metabolic activation by SOS/umu assay relative to control; type: toxicity; conditions: salmonella enterica subsp. enterica serovar typhimurium, read-out: Survival
Outline: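 Survival of S. typhimurium TA1535/pSK1002 exposed to a range of compound concentrations with or without S9 mix in 96-well format. Survival percentage measured as the cytotoxicity arm of the SOS/umu test. Concentrations with survival ≥80% are counted as non-cytotoxic.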

[26] = as §1, with “urea” for “uric acid”; type: organism-based; conditions: in vivo
Trypanosoma cruzi [27] = assay: Antitrypanosomal activity against Trypanosoma cruzi MHOM/Pe/2011/Arequipa;DTU 5 epimastigote assessed as effect on parasite glycolytic pathway by measuring decrease in succinate excretion at IC50 after 72 hrs by H NMR method relative to control; type: functional; set-up: scale not given: the % may be the effect or the level left; outline: as §3

Work on `O=C(CCN1CCN(c2ccc(Cl)cc2)CC1)c1ccc(O)cc1` yielded an Activity [1] of 6, an Activity [2] of 34.4 and an Activity [3] of 3.3. It also gave an Activity [4] of 84.7, an Activity [5] of 75 and an Activity [6] of 7. For the same compound, the Activity [7] was 47.3, the Activity [8] was 5.5 and the Activity [9] was > 10%. For the same compound, the Activity [10] was 69.7, the Activity [11] was 44.3 and the Activity [12] was > 10%. For the same compound, the Activity [13] was “<= 10%”, the Activity [14] was 78 and the Activity (Trypanosoma cruzi [15]) was 44%. For the same compound, the Activity [16] was 4, the Activity [17] was 44.7 and the Activity [18] was > 10%. It also gave an Activity [19] of 34.3.
For `O=C(Cn1ccnc1[N+](=O)[O-])NCc1ccccc1` [BENZNIDAZOLE], the Activity [20] was “<= 10%”, the Activity [21] was > 10% and the Activity (Trypanosoma cruzi [22]) was “Active”. For the same compound, the Activity [23] was > 10% and the Activity [24] was “<= 20%”.
For `O=C(CCN1CCN(c2ccc(C(F)(F)F)cc2)CC1)c1ccc(O)cc1`, the viability at 0.5 mg/ml [25] was 155%, the Activity [26] was > 10% and the Activity (Trypanosoma cruzi [27]) was 80%.
